Test results: ChEMBL document CHEMBL4219023, “Synthesis and biological activity of novel tert-amylphenoxyalkyl (homo)piperidine derivatives as histamine H3R ligands” (Bioorg Med Chem, 2017)
Activity calls are given as the source filed them. No cut-off for these calls is given here.

Assays:
[1] = molecular target: T1, Histamine H3 receptor (Homo sapiens, UniProt Q9Y5N1); assay: Displacement of [125I]Iodoproxyfan from recombinant human histamine H3 receptor expressed in CHOK1 cell membranes after 90 mins
In short: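 Membranes of CHO-K1 cells expressing hH3R were incubated 90 min at 25 °C, shaken at 250 rpm, with [125I]iodoproxyfan (16–50 pM) and test compound. Nonspecific binding was defined with 1 μM imetit. Separation by filtration on PEI-treated GF/B filters. Ki obtained from IC50 by Cheng-Prusoff.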

[2] = test system: Mus musculus; assay: Anticonvulsant activity in CF-1 albino mouse assessed as protection against maximal electroshock-induced seizures at 30 mg/kg, ip after 0.5 hrs; type: functional, organism-based
In short: (§1)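 Male CF-1 albino mice received compound i.p. as a suspension in 0.5% methylcellulose (30, 100 or 300 mg/kg). Maximal electroshock seizure test read 0.5 h and 4 h after dosing. Result given as animals protected/animals tested.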

[3] = test system: Mus musculus; assay: Anticonvulsant activity in CF-1 albino mouse assessed as protection against maximal electroshock-induced seizures at 30 mg/kg, ip after 4 hrs; type: functional, organism-based; in short: as §1
[4] = test system: Mus musculus; assay: Anticonvulsant activity in CF-1 albino mouse assessed as protection against maximal electroshock-induced seizures at 100 mg/kg, ip after 0.5 hrs; type: functional, organism-based; in short: as §1
[5] = test system: Mus musculus; assay: Anticonvulsant activity in CF-1 albino mouse assessed as protection against maximal electroshock-induced seizures at 100 mg/kg, ip after 4 hrs; type: functional, organism-based; in short: as §1
[6] = test system: Mus musculus; assay: Anticonvulsant activity in CF-1 albino mouse assessed as protection against subcutaneous pentetrazole-induced seizures at 30 mg/kg, ip after 0.5 hrs; type: functional, organism-based
[7] = test system: Mus musculus; assay: Anticonvulsant activity in CF-1 albino mouse assessed as protection against subcutaneous pentetrazole-induced seizures at 30 mg/kg, ip after 4 hrs; type: functional, organism-based
[8] = test system: Mus musculus; assay: Anticonvulsant activity in CF-1 albino mouse assessed as protection against subcutaneous pentetrazole-induced seizures at 100 mg/kg, ip after 0.5 hrs; type: functional, organism-based
[9] = test system: Mus musculus; assay: Anticonvulsant activity in CF-1 albino mouse assessed as protection against subcutaneous pentetrazole-induced seizures at 100 mg/kg, ip after 4 hrs; type: functional, organism-based
[10] = test system: Mus musculus; assay: Neurotoxicity in CF-1 albino mouse assessed as unable to grasp at 100 mg/kg, ip after 0.5 hrs by rotarod test; type: toxicity, organism-based; settings: in vivo
In short: (§2)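 Anticonvulsant Screening Program (NINDS) Phase 1 neurotoxicity screen in male albino CF-1 mice. Compounds were given i.p. as suspensions in 0.5% methylcellulose at 30, 100 and/or 300 mg/kg, and animals were observed 0.5 h and 4 h after dosing. The rotarod test was scored as number of animals showing toxicity over number tested, with the kind of toxicity recorded: inability to grasp rotorod, death, diarrhea, continuous seizure activity, loss of righting reflex, myoclonic jerks or tremors.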

[11] = test system: Mus musculus; assay: Neurotoxicity in CF-1 albino mouse at 30 mg/kg, ip after 4 hrs by rotarod test; type: toxicity, organism-based; settings: in vivo
In short: (§3)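 Male CF-1 mice were dosed i.p. with compound suspended in 0.5% methylcellulose (30, 100 or 300 mg/kg). Neurotoxicity was scored by rotarod 0.5 h and 4 h after dosing, as animals showing toxicity/animals tested. Type of toxicity was noted, e.g. inability to grasp the rod, tremors, death.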

[12] = test system: Mus musculus; assay: Neurotoxicity in CF-1 albino mouse at 100 mg/kg, ip after 4 hrs by rotarod test; type: toxicity, organism-based; settings: in vivo; in short: as §3
[13] = Lipophilicity of compound by RP-TLC analysis; type: physicochemical; settings: methanol:acetic acid:water
In short: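 Reversed-phase TLC on RP-18 plates with methanol:acetic acid:water mobile phase (acid constant at 10%, methanol 85–55% in 5% steps). Spots visualised with iodine. RM values were derived from Rf and extrapolated to zero methanol to give RM0.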

[14] = test system: Mus musculus; assay: Neurotoxicity in CF-1 albino mouse assessed as death at 300 mg/kg, ip after 0.5 hrs by rotarod test; settings: in vivo
[15] = molecular target: T1, Histamine H3 receptor; assay: Displacement of [3H]Nalpha-Methylhistamine from recombinant human histamine H3 receptor expressed in HEK293 cell membranes after 90 mins by liquid scintillation counting analysis
[16] = test system: Mus musculus; assay: Neurotoxicity in CF-1 albino mouse assessed as death at 300 mg/kg, ip after 0.5 hrs by rotarod test; type: toxicity, organism-based; settings: in vivo; in short: as §2
[17] = test system: Rattus norvegicus; assay: Anticonvulsant activity in albino Sprague-Dawley rat assessed as protection against maximal electroshock-induced seizures at 30 mg/kg, po after 0.5 to 4 hrs; type: functional, organism-based
In short: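 Male Sprague-Dawley rats, four per group, were given compound orally at a fixed 30 mg/kg in 0.5% methylcellulose suspension. Maximal electroshock test was read at 0.5 h and 4 h.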

[18] = test system: IMR-32; assay: Cytotoxicity against human IMR32 cells assessed as reduction in cell viability after 48 hrs by EZ4U Non-radioactive cell proliferation assay; type: cell-based; settings: IMR-32, 48 h
In short: (§4)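 IMR-32 cells (2×10^4/well) or HEK-293 cells (1.5×10^4/well) in DMEM with 10% FBS were preincubated 24 h at 37 °C, 5% CO2. Compounds from 25 mM DMSO stocks were added at final 0.01–250 μM, with DMSO ≤1%. After 48 h, EZ4U label was added for 5 h and absorbance read at 492 nm.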

[19] = test system: HEK293; assay: Cytotoxicity against HEK293 cells assessed as reduction in cell viability after 48 hrs by EZ4U Non-radioactive cell proliferation assay; type: cell-based; settings: Homo sapiens, HEK293, 48 h; in short: as §4
[20] = molecular target: CYP3A4 (Homo sapiens, UniProt P08684); assay: Activation of recombinant human CYP3A4 using Luciferin-BE as substrate at 25 uM in presence of NADPH by P450-Glo luminescence assay relative to control; type: ADME; settings: recombinant human CYP3A4, probe Luciferin-PPXE, in the assay text read “Luciferin-PPXE” for “Luciferin-BE”, read-out: Activity
In short: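 Recombinant human CYP3A4 P450-Glo luminescence assay: enzyme converts luciferin substrate to D-luciferin, then firefly luciferase is added and light output read as a measure of CYP3A4 activity. Final ligand concentrations 0.025–25 μM.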

[21] = Safety index, ratio of compound IC50 to doxorubicin IC50 for HEK293 cells after 48 hrs by EZ4U non-radioactive cell proliferation assay; type: ADME, cell-based; settings: human, read-out: Ratio IC50
[22] = Safety index, ratio of compound IC50 to doxorubicin IC50 for human IMR32 cells after 48 hrs by EZ4U Non-radioactive cell proliferation assay; type: ADME, cell-based; settings: IMR-32 cells, read-out: Ratio IC50
[23] = molecular target: T1, Histamine H3 receptor; assay: Antagonist activity at recombinant human histamine H3 receptor expressed in HEK293 cells assessed as inhibition of forskolin-stimulated intracellular cAMP accumulation after 30 mins by TR-FRET TR-FRET assay; type: functional, cell-based
In short: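 TR-FRET cAMP immunoassay in HEK293 cells stably expressing hH3R, 300 cells/well. (R)-α-methylhistamine (15 nM), forskolin (10 μM) and antagonist (0.1 nM–10 μM) added together. Stimulation 30 min at room temperature, then Eu-cAMP tracer and ULight anti-cAMP antibody added for 1 h. Mean of three experiments, each in triplicate.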

[24] = test system: Mus musculus; assay: Anticonvulsant activity in CF-1 albino mouse assessed as protection against maximal electroshock-induced seizures at 300 mg/kg, ip after 0.5 hrs; type: functional, organism-based; in short: as §1
[25] = test system: Mus musculus; assay: Anticonvulsant activity in CF-1 albino mouse assessed as protection against maximal electroshock-induced seizures at 300 mg/kg, ip after 4 hrs; type: functional, organism-based; in short: as §1
[26] = test system: Mus musculus; assay: Anticonvulsant activity in CF-1 albino mouse assessed as protection against subcutaneous pentetrazole-induced seizures at 300 mg/kg, ip after 0.5 hrs; type: functional, organism-based
[27] = test system: Mus musculus; assay: Anticonvulsant activity in CF-1 albino mouse assessed as protection against subcutaneous pentetrazole-induced seizures at 300 mg/kg, ip after 4 hrs; type: functional, organism-based
[28] = test system: Mus musculus; assay: Neurotoxicity in CF-1 albino mouse at 30 mg/kg, ip after 0.5 hrs by rotarod test; type: toxicity, organism-based; settings: in vivo; in short: as §3
[29] = test system: Mus musculus; assay: Neurotoxicity in CF-1 albino mouse assessed as death at 100 mg/kg, ip after 4 hrs by rotarod test; type: toxicity, organism-based; settings: in vivo; in short: as §2

Chain of CYP3A4 (P08684 whole entry): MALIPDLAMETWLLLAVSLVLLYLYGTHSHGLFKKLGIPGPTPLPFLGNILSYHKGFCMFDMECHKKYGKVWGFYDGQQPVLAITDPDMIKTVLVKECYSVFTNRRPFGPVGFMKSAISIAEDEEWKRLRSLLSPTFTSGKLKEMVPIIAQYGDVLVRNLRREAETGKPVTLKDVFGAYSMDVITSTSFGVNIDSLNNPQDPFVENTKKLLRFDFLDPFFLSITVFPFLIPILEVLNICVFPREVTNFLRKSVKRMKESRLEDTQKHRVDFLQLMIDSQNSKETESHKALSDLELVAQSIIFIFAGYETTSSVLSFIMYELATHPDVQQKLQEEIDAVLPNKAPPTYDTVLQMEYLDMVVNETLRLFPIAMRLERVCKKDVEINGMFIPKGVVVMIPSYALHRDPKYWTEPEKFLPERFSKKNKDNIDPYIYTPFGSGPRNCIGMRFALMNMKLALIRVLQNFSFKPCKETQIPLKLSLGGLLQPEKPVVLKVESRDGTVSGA
T1 sequence (Q9Y5N1 whole entry): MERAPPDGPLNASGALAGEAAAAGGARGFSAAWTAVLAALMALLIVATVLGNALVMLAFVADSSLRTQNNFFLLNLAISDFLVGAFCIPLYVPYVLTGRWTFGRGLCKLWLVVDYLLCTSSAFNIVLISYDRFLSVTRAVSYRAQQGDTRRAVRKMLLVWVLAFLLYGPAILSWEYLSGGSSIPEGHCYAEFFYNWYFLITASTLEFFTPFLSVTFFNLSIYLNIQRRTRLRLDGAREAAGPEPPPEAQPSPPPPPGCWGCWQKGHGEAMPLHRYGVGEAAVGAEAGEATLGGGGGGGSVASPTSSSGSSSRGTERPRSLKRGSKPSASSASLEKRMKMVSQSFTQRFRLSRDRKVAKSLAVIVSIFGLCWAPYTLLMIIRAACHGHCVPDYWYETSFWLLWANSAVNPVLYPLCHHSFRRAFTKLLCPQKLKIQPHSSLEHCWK

Structure (SMILES) | Ki [1] [nM] | Activity [2] | Activity [3] | Activity [4] | Activity [5] | Activity [6] | Activity [7] | Activity [8] | Activity [9] | Activity [11] | Rm [13] | also measured
CCC(C)(C)c1ccc(OCCCCCCN2CCCCC2)cc1.O=C(O)C(=O)O | 46.5 | inactive | inactive | Active | Active | inactive | inactive | inactive | inactive | Non-Toxic | 2.456 | Activity [10]: Toxic; Activity [12]: Non-Toxic; Activity [14]: Toxic
CCC(C)(C)c1ccc(OCCCCN2CCCCC2)cc1.O=C(O)C(=O)O |  | Active | inactive | Active |  | inactive | inactive | inactive | inactive | Non-Toxic | 1.883 | Ki [15]: 140 nM; Activity [10]: Toxic; Activity [16]: Toxic; Activity [12]: Non-Toxic; Activity [17]: inactive
COc1cccc2c1C(=O)c1c(O)c3c(c(O)c1C2=O)C[C@@](O)(C(=O)CO)C[C@@H]3O[C@H]1C[C@H](N)[C@H](O)[C@H](C)O1 [DOXORUBICIN] |  |  |  |  |  |  |  |  |  |  |  | IC50 [18]: 5.1 nM
CCC(C)(C)c1ccc(OCCCCCN2CCC(C)CC2)cc1 | 23.4 |  |  |  |  |  |  |  |  |  |  | IC50 [19]: 37100 nM; IC50 [18]: 27900 nM; activity at 25 µM [20]: 325%; selectivity ratio at 48 h [21]: 50 to 90; selectivity ratio at 48 h [22]: > 1000
CCC(C)(C)c1ccc(OCCCCCCCN2CCC(C)CC2)cc1.O=C(O)C(=O)O | 64.4 | inactive | inactive | Active | Active | inactive | inactive | inactive | inactive | Non-Toxic |  | 
CCC(C)(C)c1ccc(OCCCCCN2CCCCC2)cc1.O=C(O)C(=O)O | 8.8 | inactive | inactive |  | inactive | inactive | inactive | inactive | inactive | Non-Toxic | 2.172 | EC50 [23]: 157 nM; IC50 [19]: 41200 nM; IC50 [18]: 72700 nM; activity at 25 µM [20]: 21%; Activity [12]: Non-Toxic; selectivity ratio at 48 h [21]: 50 to 90; selectivity ratio at 48 h [22]: > 1000
CCC(C)(C)c1ccc(OCCCCCCCN2CCCC(C)C2)cc1.O=C(O)C(=O)O (centres undefined) | 36.6 | inactive | inactive |  | Active | inactive | inactive | inactive | inactive | Non-Toxic | 2.983 | Activity [24]: Active; Activity [25]: inactive; Activity [26]: inactive
CCC(C)(C)c1ccc(OCCCCCCCCN2CCCCCC2)cc1.O=C(O)C(=O)O | 182 |  |  |  |  |  |  |  |  |  | 3.384 | 
CCC(C)(C)c1ccc(OCCCCCCCCN2CCCC(C)C2)cc1.O=C(O)C(=O)O (centres undefined) | 121 | inactive | inactive |  | Active | inactive | inactive | inactive | inactive | Non-Toxic | 3.562 | Activity [24]: Active; Activity [26]: inactive; Activity [27]: inactive; Activity [28]: Non-Toxic; Activity [12]: Non-Toxic; Activity [17]: inactive
CCC(C)(C)c1ccc(OCCCCCN2CCCC(C)C2)cc1.O=C(O)C(=O)O (centres undefined) | 13.6 | inactive | inactive |  | Active | inactive | inactive | inactive | inactive | Non-Toxic | 2.342 | EC50 [23]: 164 nM; IC50 [19]: 25100 nM; IC50 [18]: 30900 nM; activity at 25 µM [20]: 52%; selectivity ratio at 48 h [21]: 50 to 90; selectivity ratio at 48 h [22]: > 1000
CCC(C)(C)c1ccc(OCCCCCCN2CCC(C)CC2)cc1.O=C(O)C(=O)O | 60.5 | Active | Active | Active | Active | inactive | inactive | inactive | inactive | Non-Toxic |  | Activity [24]: Active; Activity [14]: Toxic
CCC(C)(C)c1ccc(OCCCCN2CCCC(C)C2)cc1.O=C(O)C(=O)O (centres undefined) |  | Active | inactive | Active | Active | inactive | inactive |  | inactive | Non-Toxic | 2.294 | Ki [15]: 46 nM; Activity [10]: Toxic; Activity [16]: Toxic; Activity [29]: Toxic; Activity [17]: inactive
CCC(C)(C)c1ccc(OCCCCCCCCN2CCCCC2)cc1.O=C(O)C(=O)O | 326 |  |  |  |  |  |  |  |  |  | 3.075 | 
CCC(C)(C)c1ccc(OCCCCCCCN2CCCCCC2)cc1.O=C(O)C(=O)O | 128 |  |  |  |  |  |  |  |  |  | 2.926 | 
